Test results as given in ChEMBL document CHEMBL5505965 (Eur J Med Chem, 2024).
Values after ≈ are worked out from the molar mass of the structure shown.

What was measured:
[1] = Inhibition of NDM1 (unknown origin)
Escherichia coli [2] = experiment: Synergistic anti-bacterial activity Escherichia coli E.cloni MP30-57 expressing blaVIM- gene assessed as decrease in meropenem MIC at 500 uM; assay type: functional
Escherichia coli [3] = experiment: Synergistic anti-bacterial activity Escherichia coli E.cloni MP30-63 expressing blaNDM- gene assessed as fold reduction in meropenem MIC at 500 uM; assay type: functional
Escherichia coli [4] = experiment: Synergistic anti-bacterial activity Escherichia coli E.cloni MP30-63 expressing blaNDM- gene assessed as decrease in meropenem MIC at 500 uM; assay type: functional
Escherichia coli [5] = experiment: Synergistic anti-bacterial activity Escherichia coli E.cloni MP30-58 expressing blaIMP- gene assessed as decrease in meropenem MIC at 500 uM; assay type: functional
Escherichia coli [6] = experiment: Synergistic anti-bacterial activity Escherichia coli E.cloni MP30-58 expressing blaIMP- gene assessed as fold reduction in meropenem MIC at 500 uM; assay type: functional
Escherichia coli [7] = experiment: Synergistic anti-bacterial activity Escherichia coli E.cloni MP30-57 expressing blaVIM- gene assessed as fold reduction in meropenem MIC at 500 uM; assay type: functional
Escherichia coli [8] = experiment: Anti-bacterial activity against Escherichia coli E.cloni MP21-05 assessed as decrease in bacterial growth; assay type: functional
Escherichia coli [9] = experiment: Anti-bacterial activity against Escherichia coli E.cloni MP30-63 expressing blaNDM- gene assessed as decrease in bacterial growth; assay type: functional
Outline: (§1)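 Test compound held at a fixed 500 μM in E. coli producing the B1 metallo-β-lactamase (NDM-1, VIM-2 or IMP-26). Growth was checked with the compound alone and in combination with meropenem. Read-out was the meropenem MIC (mg/L) and its fold reduction.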

Escherichia coli [10] = experiment: Anti-bacterial activity against Escherichia coli E.cloni MP30-58expressing blaIMP- gene assessed as decrease in bacterial growth; assay type: functional; outline: as §1
Escherichia coli [11] = experiment: Anti-bacterial activity against Escherichia coli E.cloni MP30-57 expressing blaVIM- gene assessed as decrease in bacterial growth; assay type: functional; outline: as §1

Row | Compound | IC50 [1] [µM] | also measured
1 | O=C(O)c1ccc(CNC(=O)C(CS)C(F)(F)F)cc1 (configuration not stated) | 65 | –
2 | O=C(O)C1CCN(C(=O)C(CS)C(F)(F)F)CC1 (configuration not stated) | 2.2 | MIC (Escherichia coli [2]): 0.125 µg/mL; fold change (FC) (Escherichia coli [3]): 32; MIC (Escherichia coli [4]): 1 µg/mL; MIC (Escherichia coli [5]): 2 µg/mL
3 | C[C@@H](CS)C(=O)N1CCC[C@@H]1C(=O)O | 64 | –
4 | O=C(O)C1CCN(C(=O)CC(S)C(F)(F)F)CC1 (configuration not stated) | > 300 | –
5 | O=C(O)[C@@H]1CCCN1C(=O)[C@@H](CS)C(F)(F)F | 6.1 | MIC (Escherichia coli [2]): 0.06 µg/mL; fold change (FC) (Escherichia coli [6]): 8; MIC (Escherichia coli [4]): 4 µg/mL; fold change (FC) (Escherichia coli [7]): 8; MIC (Escherichia coli [5]): 0.25 µg/mL
6 | O=C(NCc1ccccc1)[C@H](CS)C(F)(F)F | 10 | –
7 | O=C(O)[C@H]1CCCN1C(=O)CC(S)C(F)(F)F (some centres not stated) | > 300 | –
8 | O=C(Nc1ccccc1)C(CS)C(F)(F)F (configuration not stated) | 3.4 | –
9 | O=C(O)[C@H]1CCCN1C(=O)[C@H](CS)C(F)(F)F | 4.5 | –
10 | C[C@@H](CS)C(=O)N1CCC[C@H]1C(=O)O | > 500 | –
11 | O=C(NCc1ccccc1)C(CS)C(F)(F)F (racemic) | 20 | –
12 | O=C(O)[C@@H]1CCCN1C(=O)C(CS)C(F)(F)F (some centres not stated) | 37 | –
13 | O=C(O)[C@H]1CCCCN1C(=O)C(CS)C(F)(F)F (some centres not stated) | 3.2 | MIC (Escherichia coli [2]): 0.125 µg/mL; fold change (FC) (Escherichia coli [3]): 32; MIC (Escherichia coli [4]): 0.5 µg/mL; MIC (Escherichia coli [5]): 0.5 µg/mL
14 | O=C(CC(S)C(F)(F)F)Nc1ccc(C(=O)O)cc1 (configuration not stated) | 5.6 | –
15 | O=C(O)[C@H]1CCCCN1C(=O)CC(S)C(F)(F)F (some centres not stated) | 145 | –
16 | O=C(CC(S)C(F)(F)F)NCc1ccccc1 (configuration not stated) | > 300 | –
17 | C[C@@H](O)[C@H]1C(=O)N2C(C(=O)O)=C(S[C@@H]3CN[C@H](C(=O)N(C)C)C3)[C@H](C)[C@H]12 [MEROPENEM] | – | MIC (Escherichia coli [8]): 0.03 µg/mL (≈ 0.0782 µM); MIC (Escherichia coli [9]): 32 µg/mL (≈ 83.4 µM); MIC (Escherichia coli [10]): 2 µg/mL (≈ 5.22 µM); MIC (Escherichia coli [11]): 0.5 µg/mL (≈ 1.3 µM)
18 | O=C(O)[C@H]1CCCN1C(=O)[C@@H](CS)C(F)(F)F | 0.3 | MIC (Escherichia coli [2]): 0.25 µg/mL; MIC (Escherichia coli [4]): 4 µg/mL; MIC (Escherichia coli [5]): 4 µg/mL
19 | O=C(O)[C@@H]1CCCN1C(=O)[C@H](CS)C(F)(F)F | 60 | –
20 | O=C(CC(S)C(F)(F)F)NCc1ccc(C(=O)O)cc1 (configuration not stated) | > 300 | –
21 | O=C(CC(S)C(F)(F)F)Nc1ccccc1 (configuration not stated) | 22 | –
22 | O=C(NCc1ccccc1)[C@@H](CS)C(F)(F)F | 75 | –
23 | O=C(O)[C@@H]1CCCN1C(=O)CC(S)C(F)(F)F (some centres not stated) | > 300 | –
